Screening data: PubChem BioAssay, several laboratories
T cell HTS = T cell immune modulation candidate; 2C CD8+ T cell-vesicle binding, flow cytometry; hits give low values; response (vesicle binding), % at 7 µM; actives 0.068% (n = 330,000);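 active = response, share of CD8 T cells binding vesicles, and their 90th percentile fluorescence all below set limits, cut at about 80% in these data, passing the limit was not always enough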;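 also: values below 100% mean blocked vesicle binding to the CD8+ T cells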
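Also added: QL9-peptide-loaded Drosophila micro-vesicles bearing Ld, ICAM-1 and B7-1; Test system: purified 2C TCR transgenic mouse naive CD8+ T cells; Measured by: cytometric PE anti-B7-1 and Alexa647 anti-CD8 signals after 1% paraformaldehyde fixation; Timing: binding step 1.5 h, 37 °C, antibody labelling 20 min, ice.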
proCasp7 act = counter-screen for procaspase-3 activators: activators of human procaspase-7; P55210; recombinant procaspase-7, Ac-DEVD-pNA absorbance 405 nm; D23A/D198A/D206A triple mutant, cannot self-cleave; scale: DMSO 0, 5 µM enzyme 100; activation, % at 8.5 µM; actives 0.093% (n = 330,000); AID 463210;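 active = percent activation above the screen-wide mean plus 3 SD, cut at about 25% in these data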
Target sequence (P55210 whole entry D23A/D198A/D206A): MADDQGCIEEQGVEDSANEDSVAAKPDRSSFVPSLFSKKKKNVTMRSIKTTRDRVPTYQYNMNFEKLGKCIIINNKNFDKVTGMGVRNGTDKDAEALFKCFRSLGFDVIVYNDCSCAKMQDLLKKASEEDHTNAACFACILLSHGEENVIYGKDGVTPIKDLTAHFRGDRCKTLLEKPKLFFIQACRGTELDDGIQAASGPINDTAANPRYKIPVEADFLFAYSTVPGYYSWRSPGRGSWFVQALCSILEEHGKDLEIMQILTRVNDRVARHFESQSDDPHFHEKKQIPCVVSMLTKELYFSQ
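System: Procaspase-7 triple mutant (PC-7 D3A); measure: % activation from two-timepoint absorbance difference, scaled to controls; times: 1 h compound preincubation, 2 h substrate cleavage, 25 °C; also added: Ac-DEVD-pNA substrate, 400 µM as added; measured by: Epi-absorbance of released pNA at 405 nm, two timepoints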
CaV13 ICDI inh = Primary screen for inhibitors of IQ motif and Ca2+-dependent inactivation inhibitor domain binding in CACNA1D, Förster resonance energy transfer in living cells, …; inhibition, % at 12.3 µM; actives 0.098% (n = 340,000); HEK cells, CFP/YFP FRET ICDI-IQ, plate reader, 10 min; percent FRET-ratio fall versus neutral wells; AID 743397;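 active = mean replicate inhibition of at least 30% and at least 1% of replicates passing that level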;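 also: 0% = median of the neutral control wells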
proCasp3 act = procaspase-3 (human) activation. P42574. recombinant procaspase-3 D3A, Ac-DEVD-pNA absorbance 405 nm. activation, % at 8.5 µM. actives 0.11% (n = 330,000). AID 463141;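 active = activation above the mean of all tested compounds plus 3 SD, cut at about 21% in these data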;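 also: 0% = DMSO alone and 100% = DMSO wells spiked with extra 5 µM PC-3 D3A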
Target sequence (P42574 whole entry D9A/D28A/D175A): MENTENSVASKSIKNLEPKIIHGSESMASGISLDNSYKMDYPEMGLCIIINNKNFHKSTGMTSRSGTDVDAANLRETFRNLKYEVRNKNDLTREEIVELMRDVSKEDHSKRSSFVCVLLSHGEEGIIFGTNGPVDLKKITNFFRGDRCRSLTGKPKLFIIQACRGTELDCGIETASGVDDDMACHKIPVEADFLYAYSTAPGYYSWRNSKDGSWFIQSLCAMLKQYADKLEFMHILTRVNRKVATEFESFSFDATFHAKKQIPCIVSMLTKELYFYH
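Technique: 405 nm absorbance of p-nitroaniline, reads at 0 and 120 min; Test system: Procaspase-3 D3A mutant; Incubation: 1 h enzyme-compound preincubation, then 2 h substrate reaction, 25 °C; Repeats: singlicate, each compound tested once; Benchmarks: low control DMSO wells, high control DMSO plus 5 µM PC-3 D3A.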
aDG glyco up = alpha-DG glycosylation activation; Pro5-aDG cells, alpha-DG glycosylation AlphaScreen (IIH6); 0% Pro5, 100% B10-LARGE cell signal; activation, % at 10 µM; actives 0.22% (n = 360,000);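 active = activation of at least 8% versus controls, or a plate z-score of at least 8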;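 also: Pro5 are CHO cells carrying HIG-tagged alpha-DG that lacks glycosylation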
GRK2 inh = inhibitors of human GRK2 displacing RNA aptamer | P25098 | bead flow cytometry, FAM-aptamer displacement from GRK2 | inhibition of aptamer binding, % at 10 µM | actives 0.59% (n = 330,000);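 active = inhibition of aptamer binding above 40%, roughly 3 SD of noise, on plates passing a quality check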;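 also: median bead fluorescence of bound FAM aptamer so fluorescent compounds give negative values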
GRK2 inh confirm = confirmation of human GRK2 inhibitors displacing RNA aptamer | shares compounds with GRK2 inh | bead-bound GRK2, FAM-aptamer displacement, flow cytometry | aptamer displacement, % at 10 µM | actives 4% (n = 2,000);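 active = aptamer displacement above 40%, near three times the noise of non-fluorescent compounds, on plates passing quality checks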;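 also: negative values mostly reflect intrinsic compound fluorescence rather than true enhancement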
Aptamer quench = quenches fluorescent RNA aptamer, GRK2 hit artifact. fluorescence change (kMESF span), kMESF (concentration not given with the values). AID 504521. shares compounds with GRK2 inh. Fluorescent RNA aptamer beads, quenching, flow cytometry; hits give high values. 110 tested, under 10 active;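 active = compounds whose bead fluorescence drops by more than 37 kMESF across the dose range, marking them as dye quenchers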
FAM quench CP1 = aptamer fluorescence quenching in GRK2 counter-screen. AID 504580. 2,000 tested, under 10 active. shares compounds with GRK2 inh. fluorescence response (% of DMSO), % at 10 µM. Carboxyfluorescein RNA aptamer on beads, flow cytometry quenching; hits give low values;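 active = compounds that quench the bead-bound fluorescent RNA probe, cutting fluorescence to under half of the solvent control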;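 also: counterscreen run without GRK2 so only probe quenching by compound is measured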
GRK2 confirm 2 = human GRK2 inhibition confirmation, cherry pick 2; AID 504782; shares compounds with GRK2 inh; 360 tested, under 10 active; bead-bound GRK2, FAM-aptamer displacement, flow cytometry; inhibition of aptamer binding, % at 10 µM;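 active = inhibition of aptamer binding above 40%, about triple the noise seen with nonglowing compounds, on plates passing quality control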;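 also: negative values mostly come from compounds that fluoresce themselves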
Aptamer quench 2 = aptamer fluorescence quenching in GRK2 counter-screen dose response | shares compounds with GRK2 inh | Streptavidin beads, FAM-RNA aptamer fluorescence quenching, flow cytometry | change in fluorescence (kMESF span), kMESF (concentration not given with the values) | 25 tested, under 10 active | AID 504819;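 active = compounds quenching the bead-bound labeled aptamer, with fluorescence dropping by more than 37 kMESF over the dose range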
FAM quench CP2 = aptamer fluorescence quenching in GRK2 counter-screen | shares compounds with GRK2 inh | carboxyfluorescein RNA aptamer beads, flow cytometry quenching; hits give low values | fluorescence response vs DMSO, % at 10 µM | 360 tested, under 10 active | AID 588494;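 active = response vs DMSO under 50%, meaning signal dropped by over half, treated as fluorescence quencher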;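 also: labelled aptamer on streptavidin beads without GRK2 as a quench counter-screen; 100% = bead fluorescence of DMSO wells and lower means quenching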
FAM quench PS1 = quenches fluorescent RNA aptamer, GRK2 hit artifact; 35 tested, under 10 active; AID 588496; Bead-bound FAM RNA aptamer fluorescence quenching, flow cytometry; hits give low values; fluorescence ratio to DMSO, % at 11.1 µM; shares compounds with GRK2 inh;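 active = compounds that dim the fluorescent label, raw bead signal shifting by over 33 units between lowest and highest dose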
* = called active by the depositor; i = inactive; · = no result shown. An excerpt weighted towards active compounds, which were near 1.1% of everything screened.

SMILES	T cell HTS	proCasp7 act	CaV13 ICDI inh	proCasp3 act	aDG glyco up	GRK2 inh	GRK2 inh confirm	FAM quench CP1	others
COC(=O)c1cc2c(c3c4cc(F)ccc4n(S(=O)(=O)c4ccccc4)c13)C(=O)N(Cc1ccc(C(F)(F)F)cc1)C2	·	·	-11.0	·	·	·	·	·
O=C(NCCCN1CCN(c2cccc(Cl)c2)CC1)C1(S(=O)(=O)c2ccc(Cl)cc2)CC1	271.8	-6.7	·	9.4	0.5	28.0	-19.1	88.1
COc1ccc([N+](=O)[O-])cc1NC(=O)CCS(=O)(=O)c1ccc(Br)cc1	262.6	13.3	-17.5	-2.7	-0.1	54.0*	33.3	101.9	Aptamer quench=-7.6;Aptamer quench 2=1.9;FAM quench PS1=97.0
O=C(CCS(=O)(=O)c1ccc(Br)cc1)NCc1ccco1	204.4	-10.5	-7.3	1.7	-0.2	63.0*	28.4	99.2	Aptamer quench=-2.9;Aptamer quench 2=2
Cc1cccc(NC(=O)COC(=O)C2COc3ccccc3O2)c1C (stereo not drawn)	321.2	4.0	-6.2	9.3	0.0	2.0	·	·
Cc1cccc(C)c1NC(=O)C(c1ccnc2ccccc12)n1c(=O)c(-c2ccccc2)nc2ccccc21 (stereo not drawn)	·	·	-5.2	·	-0.4	·	·	·
Cc1ccc(C)c(NC(=O)c2cnn3ccccc23)c1	256.5	2.5	-5.2	-4.0	0.0	28.0	-1.0	101.2
C[C@H]1CN([C@@H](C)CO)C(=O)CCCn2nncc2CO[C@@H]1CN(C)S(=O)(=O)c1cccs1	·	·	-5.4	·	·	·	·	·
O=C(Nc1ccc(N2CCCC2)c(Cl)c1)c1cccnc1	316.1	-3.4	·	-0.6	0.0	60.0*	-14.2	37.2*
Fc1ccc(CSc2ccc(-c3ccc4c(c3)OCO4)nn2)cc1	228.1	4.7	-2.7	2.2	0.1	49.0*	·	·	GRK2 confirm 2=12.9;FAM quench CP2=99.0
O=C(CCc1c[nH]c2ccccc12)Nc1ccc(Nc2ccccc2)cc1	·	·	-2.1	·	·	·	·	·
COc1ccc(OC)c(/C=N/NC(=O)c2ccncc2)c1	138.4	-5.1	-3.1	1.2	0.1	57.0*	-1.2	98.7
Cc1c(CCC(=O)NCCCn2ccnc2)c(=O)oc2c(C)c3oc4c(c3cc12)CCCC4	267.9	-5.6	·	4.8	-0.4	2.0	·	·
NS(=O)(=O)c1cc(C(=O)NC2CCSc3ccccc32)ccc1Cl (stereo not drawn)	363.2	9.1	-2.9	-6.6	0.0	51.0*	18.2	96.5
COCc1cc(N2CCN(C(=O)OC(C)(C)C)C[C@@H]2C)ccc1Br	·	·	-6.4	·	·	·	·	·
CCN(CC)CCNC(=O)c1ccc(NC(C)=O)cc1	383.0	-10.0	-4.6	5.2	0.2	0.0	·	·
O=C(NCc1ccccc1)[C@@H]1CCCN1C(=O)[C@H]1CCCN1C(=O)c1ccc(F)cc1	·	·	-4.8	·	·	·	·	·
CCC(CC)CN1CCC(CN2C(=S)NC[C@@H]2Cc2ccccc2)CC1	·	·	-4.6	·	·	·	·	·
COC(=O)[C@]12C[C@H](CC(=O)N3CCN(C(=O)c4ccco4)CC3)C(=O)N(Cc3ccccc3)C1=C[C@H](C(C)C)O[C@@H]2C1CC1	·	·	-10.2	·	·	·	·	·
Cn1c(=N)c(S(=O)(=O)c2ccc(F)cc2)cc2c(=O)n3ccccc3nc21	450.7	-21.6	1.2	-25.6	0.4	0.0	·	·
CC(Oc1ccccc1Cl)C(=O)Nc1ccc(S(=O)(=O)N2CCCC2)cc1 (stereo not drawn)	53.1	7.9	-5.1	2.2	0.8	0.0	·	·
C=CCN1C(=O)c2[nH]nc(-c3ccccc3)c2C1c1ccc(C)cc1 (stereo not drawn)	·	·	-4.2	·	·	·	·	·
Cc1ccc2nc3c(c(C(=O)O)c2c1)CCC3	274.4	-12.1	-7.6	8.0	-0.2	25.0	·	·
COC(=O)c1cc2c(c3c4cc(C)ccc4n(S(=O)(=O)c4ccc(OC)cc4)c13)C(=O)N(Cc1ccccc1)C2	·	·	-9.2	·	·	·	·	·
C[C@@H]1CN(c2ccc(N3CCNC[C@H]3C)cc2C#N)CCN1Cc1ccccc1	·	·	-9.1	·	·	·	·	·
SMILES	T cell HTS	proCasp7 act	CaV13 ICDI inh	proCasp3 act	aDG glyco up	GRK2 inh	GRK2 inh confirm	FAM quench CP1	others
COCCNC(=O)c1c[nH]c2ccc(S(=O)(=O)Nc3ccc(F)cc3F)cc2c1=O	180.0	1.1	-2.4	-2.9	-0.1	91.0*	6.9	98.9
Cc1cc(OCC(=O)N2CCN(c3cccc(Cl)c3)CC2)c2c(C)c(C)c(=O)oc2c1	144.3	4.0	-7.0	6.5	-0.1	55.0*	-16.2	96.8
CCCCC(CC)COC(=O)C(C#N)=C(c1ccccc1)c1ccccc1 (stereo not drawn)	449.2	5.5	·	4.9	-0.2	2.0	·	·
O=C(COc1ccccc1)Nc1cccc(-c2ccc(N3CCOCC3)nn2)c1	317.0	-0.2	-5.7	3.9	-0.1	0.0	0.9	93.7
O=C(NC1CCCCC1)N1CCN(CCc2ccccc2)CC1	312.6	3.0	-8.9	5.2	0.2	70.0*	-1.7	101.2
N#CC1=C2SCN(Cc3ccco3)CN2C(=O)CC1c1c(F)cccc1Cl (stereo not drawn)	740.3	-25.2	-16.2	-24.4	0.1	88.0*	-2.5	100.3
COC(=O)c1cc(-c2cccc([N+](=O)[O-])c2)c2c(=O)n(C)c(=O)n(C)c2n1	83.8	10.1	-17.6	4.9	-0.1	79.0*	-1.0	103.5
COCCNC(=O)c1c[nH]c2ccc(OC)cc2c1=O	180.7	15.4	-4.2	-7.4	-0.1	1.0	·	·
